For two molecules, Activity and Selectivity ratio results are on record in ChEMBL document CHEMBL3297646, “Structure-activity relationship study of non-steroidal NPC1L1 ligands identified through cell-based assay using pharmacological chaperone effect as a readout” (Bioorg Med Chem, 2014).

In data set [1] the target is T1, NPC1-like intracellular cholesterol transporter 1 (Homo sapiens) (UniProt Q9UHC9).
T1 sequence (whole entry): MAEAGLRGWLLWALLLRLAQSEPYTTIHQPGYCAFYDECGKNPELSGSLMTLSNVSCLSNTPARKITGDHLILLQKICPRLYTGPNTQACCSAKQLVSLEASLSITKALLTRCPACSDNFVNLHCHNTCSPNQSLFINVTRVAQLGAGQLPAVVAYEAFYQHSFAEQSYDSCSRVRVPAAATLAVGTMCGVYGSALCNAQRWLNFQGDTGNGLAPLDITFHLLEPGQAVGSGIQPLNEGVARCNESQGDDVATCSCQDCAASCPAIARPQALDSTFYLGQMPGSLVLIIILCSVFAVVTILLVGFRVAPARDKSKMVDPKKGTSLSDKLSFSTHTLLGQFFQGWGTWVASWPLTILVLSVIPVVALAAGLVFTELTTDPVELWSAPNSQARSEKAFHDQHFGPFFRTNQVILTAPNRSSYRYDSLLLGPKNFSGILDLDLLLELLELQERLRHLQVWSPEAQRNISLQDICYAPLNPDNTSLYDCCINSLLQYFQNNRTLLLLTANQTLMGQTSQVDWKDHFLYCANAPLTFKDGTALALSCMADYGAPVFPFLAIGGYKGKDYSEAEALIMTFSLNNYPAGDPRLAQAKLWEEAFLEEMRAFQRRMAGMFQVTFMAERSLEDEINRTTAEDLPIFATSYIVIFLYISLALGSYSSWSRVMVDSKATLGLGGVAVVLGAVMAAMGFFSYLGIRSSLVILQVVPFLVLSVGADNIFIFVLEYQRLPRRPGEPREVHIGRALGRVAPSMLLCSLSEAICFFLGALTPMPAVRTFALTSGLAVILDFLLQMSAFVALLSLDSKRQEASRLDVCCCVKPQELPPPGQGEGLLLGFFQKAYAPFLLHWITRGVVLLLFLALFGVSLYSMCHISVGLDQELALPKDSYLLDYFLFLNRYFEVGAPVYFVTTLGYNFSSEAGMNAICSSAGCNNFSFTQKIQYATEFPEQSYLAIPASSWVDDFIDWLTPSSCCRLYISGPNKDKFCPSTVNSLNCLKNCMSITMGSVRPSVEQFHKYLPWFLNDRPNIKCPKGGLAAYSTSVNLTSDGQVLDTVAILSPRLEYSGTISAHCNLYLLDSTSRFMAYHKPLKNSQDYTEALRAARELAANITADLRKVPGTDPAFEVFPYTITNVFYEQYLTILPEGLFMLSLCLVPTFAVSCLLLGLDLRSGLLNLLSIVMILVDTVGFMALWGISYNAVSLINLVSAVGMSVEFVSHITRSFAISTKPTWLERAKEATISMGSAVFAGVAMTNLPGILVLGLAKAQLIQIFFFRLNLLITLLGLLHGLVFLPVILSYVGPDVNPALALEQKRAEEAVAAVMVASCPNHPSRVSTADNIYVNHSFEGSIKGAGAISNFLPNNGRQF
Put plainly: Binding affinity to human EGFP-tagged full-length NPC1L1 L1072T/L1168I mutant expressed in HEK293 cells assessed as protein stabilization after 24 hrs by fluorescence assay. In kind it is cell-based. In outline:
(§1)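 Steady-state levels of full-length or NTD-deleted NPC1L1 L1072T/L1168I-GFP were measured in stably expressing HEK293 cells treated with compound at 1–30 µM or vehicle. GFP fluorescence in cell lysates was normalized to total protein by bicinchoninic acid assay. Values are expressed as % of vehicle-treated cells.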

The target in data set [2] is T1, NPC1-like intracellular cholesterol transporter 1 (Homo sapiens). Put plainly: Binding affinity to human EGFP-tagged NTD-deleted NPC1L1 L1072T/L1168I mutant expressed in HEK293 cells assessed as protein stabilization after 24 hrs by fluorescence assay. The data set is classed as cell-based. In outline:
as §1

Data set [3] shares this target. Description: Binding affinity to human EGFP-tagged NTD-deleted NPC1L1 L1072T/L1168I mutant expressed in HEK293 cells assessed as localization to plasma membrane after 24 hrs by fluorescence microscopic analysis. The data set is classed as cell-based. In outline:
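Stable HEK293 lines expressing NTD-deleted NPC1L1 L1072T/L1168I-EGFP were grown 24 h on poly-D-lysine-coated glass-bottomed wells and treated with compound (0.1% final DMSO). Cells were fixed in 3.7% formaldehyde-PBS with Hoechst-33342 nuclear counterstain. NPC1L1-GFP localization was examined by fluorescence imaging.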

The next data set is filed under the species Homo sapiens. Description: Selectivity for human GFP-tagged NPC1L1 L1072T/L1168I mutant over LXR (unknown origin).
Data set [4] has as its target T1, NPC1-like intracellular cholesterol transporter 1 (Homo sapiens). Put plainly: Binding affinity to human GFP-tagged NPC1L1 L1072T/L1168I mutant expressed in HEK293 cells assessed as localization to plasma membrane at 30 uM after 24 hrs by fluorescence microscopic analysis. In kind it is cell-based. In outline: (§2)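 HEK293 cells stably expressing EGFP-tagged NPC1L1 L1072T/L1168I were plated on poly-D-lysine-coated glass-bottomed wells (20 µg/mL in PBS) and grown 24 h. They were then exposed to compound at 10 or 30 µM (0.1% final DMSO) and fixed in 3.7% formaldehyde-PBS. Read-out was % of EGFP signal localized to the plasma membrane.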

Data set [5] has the same target. Put plainly: Binding affinity to human GFP-tagged NPC1L1 L1072T/L1168I mutant expressed in HEK293 cells assessed as localization to plasma membrane at 10 uM after 24 hrs by fluorescence microscopic analysis. In kind it is cell-based. In outline: as §2
Data set [6] deals with Liver X receptor (Homo sapiens) (UniProt Q13133+P55055). Description: Activation of LXR (unknown origin) expressed in HEK293 cells at 30 uM after 16 hrs by luciferase reporter gene assay. The data set is classed as cell-based. (Reporter assays use an easily measured gene product as a stand-in for the process of interest.)
The next data set has as its system HEK293. Put plainly: Cytotoxicity against HEK293 cells transfected with human GFP-tagged NPC1L1 L1072T/L1168I mutant at 30 uM. In kind it is cell-based. As to conditions: hek293, 30 µM.

Activity calls are given as the source filed them. No cut-off for these calls is given here.

As to `CCCCn1c(=O)c2c(c3cc(C(=O)N(CC)C4CC4)ccc31)CCCCC2`, the result in data set [1], in data set [2] and in data set [3] was Active. In addition, the Selectivity ratio in the data set filed under Homo sapiens amounted to 2. The Activity in data set [4] was found to be 45%; in data set [5], 8%. Also, in data set [6], the outcome was inactive.

With `CCCCCCn1c(=O)c2c(c3cc(C(=O)N(CC)C4CC4)ccc31)CCCCC2`, the Activity result with HEK293 was “Toxic”; in data set [5], 1%.
